# Published values pooled from the literature.
# Compare with care: the assays were run in different laboratories.
# Target: Rho-associated protein kinase 2 (ROCK2, Homo sapiens, UniProt O75116)
SMILES,test,conditions,endpoint,result
Nc1ncc(-c2nc(N3CCOCC3)nc(N3CCOCC3)n2)c(C(F)F)n1,"binding, competition with immobilised ligand",10 µM,remaining binding,100%
N#CC1(c2ccccn2)CCN(Cc2cc(C(=O)O)c(=O)n3ccccc23)CC1,"cell-free assay, competition with immobilised ligand",1 µM,remaining binding,85%
CC(C)(C)c1cc(C=C(C#N)C#N)cc(Br)c1O,"enzyme activity, inhibitor",0.5 µM,remaining activity,95.6%
C#Cc1n[nH]c2c(-c3cn(C(C)c4ccccn4)c(=O)[nH]c3=O)cc(F)cc12 (stereo not drawn),"enzyme activity, inhibitor",1 µM,inhibition,4.2%
COc1ncccc1-c1cnn2ccc(N3CCN(C(=O)OC(C)C)CC3)nc12,"binding, competition with immobilised ligand",1 µM,remaining binding,86%
Cn1cc(-c2cccc(N3CCc4c(sc5c4CC(C)(C)C5)C3=O)c2CO)cc(Nc2ccncn2)c1=O,"enzyme activity, inhibitor",1 µM,inhibition,1%
C#Cc1n[nH]c2c(-c3cn([C@@H](C)c4ccccc4)c(=O)[nH]c3=O)cc(F)cc12,"enzyme activity, inhibitor",0.1 µM,inhibition,3%
O=c1[nH]c2ccccc2n1C1CCN(Cc2ccc(-c3[nH]c4cc5ncnc5cc4nc3-c3ccccc3)cc2)CC1,cell-free assay,0.5 µM,remaining signal,109%
Cn1cncc1[C@@](O)(COc1ccc(C#N)cc1-c1ccc(OC(F)(F)F)cc1)c1ccc(C#N)cc1,"cell-free assay, competition with immobilised ligand",1 µM,remaining binding,100%
Cn1cc(-c2cc(F)cc(N3CCn4c(cc5c4CCCC5)C3=O)c2CO)cc(Nc2ccc(N3CCN(C4COC4)CC3)cn2)c1=O,"enzyme activity, inhibitor",0.1 µM,inhibition,1%
Cc1nn(C)cc1-c1nc2c(N3CCN(Cc4ccc(Cl)cc4)CC3)c(Cl)cnc2[nH]1,"binding, competition with immobilised ligand",1 µM,remaining binding,35%
COc1cc(Nc2ncc(F)c(Nc3ccc4c(n3)NC(=O)C(C)(C)O4)n2)cc(OC)c1OC,binding,10 µM,inhibition,86%
